Data set [1] in a line: fT>MIC in Staphylococcus aureus E19977 infected NMRI mouse at 400 mg/kg administered every 12 hrs. The data set is classed as functional. The method in brief:
(§1)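 Calculated percentage of 24 h at steady state that free plasma DCX exceeds the strain MIC (microdilution, pH 7.4). Concentrations were simulated from single subcutaneous dose plasma curves in NMRI mice (S. lutea bioassay), adjusted with a square-root model of concentration-dependent free fraction from ultrafiltration. The regimen was dosed subcutaneously in mice infected intraperitoneally with 10^7.4 CFU, and peritoneal CFU were read after 24 h of therapy.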

For data set [2], the species on record is Mus musculus. In words: Protein binding in NMRI mouse at 90 mg/l by ultrafiltration. It counts as ADME, organism-based. The settings on record: in vivo. In outline: (§2)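 Plasma binding was measured by ultrafiltration. EDTA blood from healthy mice, or from NMRI mice infected intraperitoneally for 6 h with E19977, was spiked with DCX at 10–400 mg/liter, with PBS controls. Samples were held 1 h at 37°C, then centrifuged through 30-kDa filters at 3,000 × g for 8 min at 37°C. Total and filtrate drug were measured by S. lutea bioassay.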

For data set [3], the species on record is Mus musculus. In words: Protein binding in NMRI mouse at 180 mg/l by ultrafiltration. The data set is classed as ADME, organism-based. The following applies: in vivo. In outline:
as §2

Data set [4] is described as follows: fT>MIC in Staphylococcus aureus E19977 infected NMRI mouse at 200 mg/kg administered every 4 hrs. It counts as functional. The method in brief: as §1
Data set [5] in a line: Ratio of fCmax in NMRI mouse at 340 mg/kg administered every 24 hrs to MIC for Staphylococcus aureus E19977.
A short description of data set [6]: Ratio of fCmax in NMRI mouse at 76 mg/kg administered every 2 hrs to MIC for Staphylococcus aureus E19977. It counts as functional. The method in brief: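 Free Cmax/MIC was modelled, not measured. Single-dose subcutaneous plasma curves from NMRI mice were projected to the multiple-dose regimens. Free fraction came from a square-root fit of unbound fraction versus total concentration. Binding was measured by ultrafiltration of mouse plasma spiked with 10–400 mg/liter and held 1 h at 37°C. MIC was for strain E19977.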

`Cc1onc(-c2c(Cl)cccc2Cl)c1C(=O)N[C@@H]1C(=O)N2[C@@H]1SC(C)(C)[C@@H]2C(=O)O` [DICLOXACILLIN]: the “fT>MIC” value in data set [1] was determined as 35.97%; in data set [4], 86.25%. The Activity in the data set listed under Mus musculus [2] is recorded as 88.7%; in the data set listed under Mus musculus [3], 87.2%. The results for the Ratio in data set [5] and in data set [6] were 233.35 and 28.18, respectively.
